Laboratory results taken from ChEMBL document CHEMBL1765011, “Synthesis and c-Met kinase inhibition of 3,5-disubstituted and 3,5,7-trisubstituted quinolines: identification of 3-(4-acetylpiperazin-1-yl)-5-(3-nitrobenzylamino)-7- (trifluoromethyl)quinoline as a novel anticancer agent” (J Med Chem, 2011).
Activity calls are given as the source filed them. The rule behind the calls is not given here.

Tests used:
BaF3 [1] = experiment: Antiproliferative activity against mouse BAF3 cells expressing TPR-Met after 72 hrs in presence of IL-3; format: functional, cell-based; settings: BaF3, 72 h
Method in brief: (§1)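 Cells were seeded and exposed next day to a range of compound concentrations for 72 h. Proliferation was read by sulforhodamine B or MTT assay, and IC50 derived.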

[2] = molecular target: Hepatocyte growth factor receptor (Mus musculus) (UniProt P16056); experiment: Inhibition of TPR-MET autophosphorylation in mouse NIH3T3 cells after 4 hrs by Western blotting; format: cell-based
Method in brief: (§2)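 Exponentially growing cells were treated with compound for 4 h at 37 °C and lysed in SDS sample buffer. Lysates were run on 10% SDS-PAGE and blotted to nitrocellulose. Blots were probed for phospho-c-Met and total c-Met, with GAPDH as loading control, and detected by ECL.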

[3] = molecular target: Hepatocyte growth factor receptor (Mus musculus) (UniProt P16056); experiment: Inhibition of TPR-MET autophosphorylation in mouse BaF3 cells after 4 hrs by Western blotting; format: cell-based; method in brief: as §2
BaF3 [4] = experiment: Antiproliferative activity against mouse BAF3 cells expressing TPR-Met after 72 hrs in absence of IL-3; format: functional, cell-based; settings: BaF3, 72 h; method in brief: as §1
NIH3T3 [5] = experiment: Antiproliferative activity against mouse NIH/3T3 cells expressing TPR-Met after 72 hrs; format: functional, cell-based; settings: NIH3T3, 72 h; method in brief: as §1
NIH3T3 [6] = experiment: Antiproliferative activity against mouse NIH/3T3 cells after 72 hrs; format: functional, cell-based; settings: NIH3T3, 72 h; method in brief: as §1
[7] = AUC (0 to infinity) in mouse at 20 mg/kg, po; format: ADME, organism-based; parameters: dose 20 mg/kg, route oral, time infinity; settings: plasma
Method in brief: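 Mice dosed orally at 20 mg/kg in DMSO/Tween 80/normal saline vehicle; plasma concentration-time profile used to derive AUC0-∞. Values are the average of three runs.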

[8] = Oral bioavailability in mouse at 20 mg/kg; format: ADME, organism-based; settings: in vivo
[9] = molecular target: Platelet-derived growth factor receptor alpha (Homo sapiens, UniProt P16234); experiment: Inhibition of PDGFRalpha
Method in brief: (§3)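 ELISA on plates precoated with 20 μg/mL poly(Glu,Tyr) 4:1. Buffer: 10 μM ATP, 50 mM HEPES pH 7.4, 50 mM MgCl2, 0.5 mM MnCl2, 0.2 mM Na3VO4, 1 mM DTT, compound in 1% DMSO. Purified kinase was added and incubated 60 min at 37 °C. Phosphotyrosine was detected with PY99 then HRP anti-mouse IgG, o-phenylenediamine, A490. IC50 was taken from inhibition curves.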

[10] = molecular target: Receptor tyrosine-protein kinase erbB-2 (Homo sapiens, UniProt P04626); experiment: Inhibition of ErbB2; method in brief: as §3
[11] = molecular target: Proto-oncogene tyrosine-protein kinase Src (Homo sapiens, UniProt P12931); experiment: Inhibition of c-Src; method in brief: as §3
[12] = molecular target: Tyrosine-protein kinase ABL1 (Homo sapiens, UniProt P00519); experiment: Inhibition of Abl; method in brief: as §3
Ephrin type-A receptor 2 = Ephrin type-A receptor 2 (Homo sapiens, UniProt P29317); experiment: Inhibition of EPH-A2; method in brief: as §3
[13] = molecular target: T1, Hepatocyte growth factor receptor (Homo sapiens, UniProt P08581); experiment: Inhibition of c-Met phosphorylation in human H1993 cells at 0.1 to 3 uM after 4 hrs by Western blotting; format: cell-based; method in brief: as §2
[14] = molecular target: T1, Hepatocyte growth factor receptor; experiment: Inhibition of c-Met phosphorylation in human H1993 cells at 0.5 uM after 4 hrs by Western blotting; format: cell-based; method in brief: as §2
[15] = molecular target: T1, Hepatocyte growth factor receptor; experiment: Inhibition of c-Met in human H1993 cells assessed as ERK1/2 phosphorylation at 0.1 to 3 uM after 4 hrs by Western blotting; format: cell-based
Method in brief: (§4)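 Exponentially growing cells were exposed to compound for 4 h at 37 °C and lysed in SDS sample buffer. Lysates were resolved on 10% SDS-PAGE and blotted. Blots were probed for phospho- and total ERK1/2 and AKT, with GAPDH loading control, and detected by ECL.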

[16] = molecular target: T1, Hepatocyte growth factor receptor; experiment: Inhibition of c-Met in human MKN45 cells assessed as AKT phosphorylation at 0.1 to 3 uM after 4 hrs by Western blotting; format: cell-based; settings: MKN-45; method in brief: as §4
[17] = molecular target: Hepatocyte growth factor receptor (Mus musculus) (UniProt P16056); experiment: Inhibition of TPR-c-Met phosphorylation expressed in mouse […] cells at 0.1 to 3 uM after 4 hrs by Western blotting; format: cell-based; method in brief: as §2
[18] = molecular target: Hepatocyte growth factor receptor (Mus musculus) (UniProt P16056); experiment: Inhibition of TPR-c-Met phosphorylation expressed in mouse BAF3 cells at 0.1 to 3 uM after 4 hrs by Western blotting; format: cell-based; method in brief: as §2
[19] = molecular target: Hepatocyte growth factor receptor (Mus musculus) (UniProt P16056); experiment: Inhibition of TPR-c-Met phosphorylation expressed in mouse […] cells assessed as ERK1/2 phosphorylation at 0.1 to 3 uM after 4 hrs by Western blotting; format: cell-based; method in brief: as §4
[20] = molecular target: Hepatocyte growth factor receptor (Mus musculus) (UniProt P16056); experiment: Inhibition of TPR-c-Met phosphorylation expressed in mouse BAF3 cells assessed as ERK1/2 phosphorylation at 0.1 to 3 uM after 4 hrs by Western blotting; format: cell-based; method in brief: as §4
[21] = molecular target: Hepatocyte growth factor receptor (Mus musculus) (UniProt P16056); experiment: Inhibition of TPR-c-Met phosphorylation expressed in mouse […] cells assessed as AKT phosphorylation at 0.1 to 3 uM after 4 hrs by Western blotting; format: cell-based; method in brief: as §4
MKN-45 = experiment: Antiproliferative activity against human MKN45 cells after 72 hrs; settings: MKN-45, 72 h
SNU-5 = experiment: Antiproliferative activity against human SNU5 cells after 72 hrs; settings: SNU-5, 72 h
SNU1 = experiment: Antiproliferative activity against human SNU1 cells after 72 hrs; settings: SNU1, 72 h
NCI-H441 = experiment: Antiproliferative activity against human NCI-H441 cells after 72 hrs; settings: NCI-H441, 72 h
MDA-MB-231 = experiment: Antiproliferative activity against human MDA-MB-231 cells after 72 hrs; settings: MDA-MB-231, 72 h
BXPC-3 = experiment: Antiproliferative activity against human BxPC3 cells after 72 hrs; settings: BXPC-3, 72 h
U-87MG ATCC = experiment: Antitumor activity against human U87MG cells xenografted in nude mouse assessed as tumor growth inhibition at 50 mg/kg, ip qd for 14 days relative to control; format: functional, organism-based; parameters: dose 50 mg/kg
Method in brief: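 Tumor cells, (5-10)×10^6, were implanted sc in nude mice and grown to 700-800 mm3. Tumors were cut into 1 mm3 fragments and trocar-transplanted sc. At 100-150 mm3, mice were randomized (n = 6) to vehicle or ip dosing daily. Volumes were measured twice weekly by caliper, TV = length×width²/2. % inhibition used final-day versus day-1 change against vehicle, with Student's t test.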

Mus musculus [22] = experiment: Toxicity in human U87MG cells xenografted nude mouse assessed as reduction of body weight at 100 mg/kg, ip qd for 14 days; format: organism-based, U-87MG ATCC; parameters: dose 100 mg/kg, route intraperitoneal; settings: in vivo, 336 h
Mus musculus [23] = experiment: Toxicity in mouse NIH/3T3 cells expressing TPR-Met xenografted nude mouse assessed as reduction in body weight at 100 mg/kg, ip qd for 14 days; format: organism-based, NIH3T3; parameters: dose 100 mg/kg, route intraperitoneal; settings: in vivo, 336 h
Ephrin type-B receptor 2 = Ephrin type-B receptor 2 (Homo sapiens, UniProt P29323); experiment: Inhibition of EPH-B2; method in brief: as §3
[24] = molecular target: Insulin-like growth factor 1 receptor (Homo sapiens, UniProt P08069); experiment: Inhibition of IGF1R
[25] = molecular target: Fibroblast growth factor receptor 1 (Homo sapiens, UniProt P11362); experiment: Inhibition of FGFR1
[26] = molecular target: T1, Hepatocyte growth factor receptor; experiment: Inhibition of c-Met phosphorylation in human MKN45 cells at 0.1 to 3 uM after 4 hrs by Western blotting; format: cell-based; settings: MKN-45; method in brief: as §2
[27] = molecular target: T1, Hepatocyte growth factor receptor; experiment: Inhibition of purified recombinant c-Met at incubated for 30 mins measured after 100 fold dilution

Sequence of Hepatocyte growth factor receptor (Mus musculus) (P16056 whole entry): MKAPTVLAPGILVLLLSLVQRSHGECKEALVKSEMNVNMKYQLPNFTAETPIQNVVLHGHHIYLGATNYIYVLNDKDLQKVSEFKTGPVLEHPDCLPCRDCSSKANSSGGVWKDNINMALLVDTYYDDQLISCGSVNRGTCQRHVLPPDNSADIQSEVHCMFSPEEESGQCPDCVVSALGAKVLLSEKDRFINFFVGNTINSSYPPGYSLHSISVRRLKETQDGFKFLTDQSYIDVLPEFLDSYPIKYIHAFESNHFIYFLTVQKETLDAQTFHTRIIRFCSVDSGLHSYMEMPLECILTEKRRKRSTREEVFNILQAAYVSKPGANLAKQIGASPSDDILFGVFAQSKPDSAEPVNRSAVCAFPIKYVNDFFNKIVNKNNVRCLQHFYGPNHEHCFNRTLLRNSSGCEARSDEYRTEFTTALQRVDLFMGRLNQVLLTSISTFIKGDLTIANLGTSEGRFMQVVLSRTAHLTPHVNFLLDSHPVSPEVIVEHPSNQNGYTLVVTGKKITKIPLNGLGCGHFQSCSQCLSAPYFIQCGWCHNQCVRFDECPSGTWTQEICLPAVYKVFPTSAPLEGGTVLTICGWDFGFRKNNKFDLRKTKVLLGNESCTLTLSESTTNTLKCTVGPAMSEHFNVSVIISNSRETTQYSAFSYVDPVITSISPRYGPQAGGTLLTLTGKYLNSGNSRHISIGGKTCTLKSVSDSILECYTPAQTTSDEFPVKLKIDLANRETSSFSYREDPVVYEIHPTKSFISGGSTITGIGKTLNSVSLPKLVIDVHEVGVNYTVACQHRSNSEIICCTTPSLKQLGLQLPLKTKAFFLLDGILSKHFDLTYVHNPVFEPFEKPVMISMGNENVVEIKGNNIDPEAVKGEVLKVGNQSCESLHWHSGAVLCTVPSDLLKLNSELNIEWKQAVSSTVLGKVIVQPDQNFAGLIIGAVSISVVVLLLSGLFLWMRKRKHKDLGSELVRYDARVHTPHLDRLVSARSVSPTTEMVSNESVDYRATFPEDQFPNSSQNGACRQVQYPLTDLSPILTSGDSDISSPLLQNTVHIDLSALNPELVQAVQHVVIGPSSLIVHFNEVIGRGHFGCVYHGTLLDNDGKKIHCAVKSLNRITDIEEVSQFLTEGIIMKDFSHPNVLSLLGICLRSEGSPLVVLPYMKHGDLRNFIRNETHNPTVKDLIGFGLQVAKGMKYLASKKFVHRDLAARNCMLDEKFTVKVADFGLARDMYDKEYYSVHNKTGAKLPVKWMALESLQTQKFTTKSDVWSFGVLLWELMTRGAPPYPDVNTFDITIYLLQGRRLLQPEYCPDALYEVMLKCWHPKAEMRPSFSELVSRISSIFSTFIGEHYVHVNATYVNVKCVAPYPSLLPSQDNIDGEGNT
T1 sequence (P08581 whole entry): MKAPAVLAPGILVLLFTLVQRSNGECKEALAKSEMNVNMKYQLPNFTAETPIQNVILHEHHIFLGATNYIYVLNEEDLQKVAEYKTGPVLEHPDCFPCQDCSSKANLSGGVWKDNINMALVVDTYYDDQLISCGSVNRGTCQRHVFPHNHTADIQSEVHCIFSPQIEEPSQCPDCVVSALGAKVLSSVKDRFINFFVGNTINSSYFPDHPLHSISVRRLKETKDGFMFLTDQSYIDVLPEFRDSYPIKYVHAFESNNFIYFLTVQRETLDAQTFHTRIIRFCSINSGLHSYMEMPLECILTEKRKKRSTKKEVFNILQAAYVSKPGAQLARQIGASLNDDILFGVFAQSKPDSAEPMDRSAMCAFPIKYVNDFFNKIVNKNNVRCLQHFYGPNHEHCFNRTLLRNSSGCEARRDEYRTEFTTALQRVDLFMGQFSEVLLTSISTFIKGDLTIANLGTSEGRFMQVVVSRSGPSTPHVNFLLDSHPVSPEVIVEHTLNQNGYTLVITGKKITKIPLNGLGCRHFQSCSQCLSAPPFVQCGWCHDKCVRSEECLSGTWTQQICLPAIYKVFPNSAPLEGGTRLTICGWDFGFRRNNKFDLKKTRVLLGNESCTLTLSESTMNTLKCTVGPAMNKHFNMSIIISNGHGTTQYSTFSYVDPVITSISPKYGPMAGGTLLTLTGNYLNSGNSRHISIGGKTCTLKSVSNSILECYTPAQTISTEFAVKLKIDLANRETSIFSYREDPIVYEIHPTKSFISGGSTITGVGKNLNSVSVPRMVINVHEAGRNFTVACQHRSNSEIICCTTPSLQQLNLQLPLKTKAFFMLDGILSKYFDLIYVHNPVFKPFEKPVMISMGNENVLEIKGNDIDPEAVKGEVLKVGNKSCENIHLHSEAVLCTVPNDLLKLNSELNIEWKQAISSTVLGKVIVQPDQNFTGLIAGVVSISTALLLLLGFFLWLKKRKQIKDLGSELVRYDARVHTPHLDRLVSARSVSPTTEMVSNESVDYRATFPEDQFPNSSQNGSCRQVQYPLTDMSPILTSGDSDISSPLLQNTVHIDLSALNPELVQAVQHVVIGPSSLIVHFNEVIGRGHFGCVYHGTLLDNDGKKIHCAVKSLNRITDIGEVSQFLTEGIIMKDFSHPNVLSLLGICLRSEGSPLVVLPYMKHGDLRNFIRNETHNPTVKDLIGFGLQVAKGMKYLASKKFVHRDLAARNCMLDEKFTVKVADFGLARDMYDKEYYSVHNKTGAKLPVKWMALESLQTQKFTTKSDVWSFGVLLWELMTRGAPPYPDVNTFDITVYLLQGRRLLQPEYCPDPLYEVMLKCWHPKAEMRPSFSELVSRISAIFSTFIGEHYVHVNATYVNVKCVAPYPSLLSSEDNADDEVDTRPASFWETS
Sequence of Proto-oncogene tyrosine-protein kinase Src (P12931 2-536 limits assumed): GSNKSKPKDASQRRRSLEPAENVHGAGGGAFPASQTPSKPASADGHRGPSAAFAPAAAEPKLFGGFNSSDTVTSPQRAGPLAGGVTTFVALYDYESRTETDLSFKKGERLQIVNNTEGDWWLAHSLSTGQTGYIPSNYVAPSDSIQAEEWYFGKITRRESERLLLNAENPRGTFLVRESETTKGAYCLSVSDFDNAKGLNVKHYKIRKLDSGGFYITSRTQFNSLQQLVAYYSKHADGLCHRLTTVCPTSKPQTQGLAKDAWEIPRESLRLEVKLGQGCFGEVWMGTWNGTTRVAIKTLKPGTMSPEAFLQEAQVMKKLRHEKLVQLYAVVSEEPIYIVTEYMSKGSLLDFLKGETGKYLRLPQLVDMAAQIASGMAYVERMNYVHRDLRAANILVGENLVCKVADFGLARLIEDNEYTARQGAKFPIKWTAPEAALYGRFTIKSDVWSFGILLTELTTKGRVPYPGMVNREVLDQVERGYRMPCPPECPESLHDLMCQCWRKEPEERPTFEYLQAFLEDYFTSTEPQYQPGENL
Sequence of Ephrin type-B receptor 2 (P29323 whole entry): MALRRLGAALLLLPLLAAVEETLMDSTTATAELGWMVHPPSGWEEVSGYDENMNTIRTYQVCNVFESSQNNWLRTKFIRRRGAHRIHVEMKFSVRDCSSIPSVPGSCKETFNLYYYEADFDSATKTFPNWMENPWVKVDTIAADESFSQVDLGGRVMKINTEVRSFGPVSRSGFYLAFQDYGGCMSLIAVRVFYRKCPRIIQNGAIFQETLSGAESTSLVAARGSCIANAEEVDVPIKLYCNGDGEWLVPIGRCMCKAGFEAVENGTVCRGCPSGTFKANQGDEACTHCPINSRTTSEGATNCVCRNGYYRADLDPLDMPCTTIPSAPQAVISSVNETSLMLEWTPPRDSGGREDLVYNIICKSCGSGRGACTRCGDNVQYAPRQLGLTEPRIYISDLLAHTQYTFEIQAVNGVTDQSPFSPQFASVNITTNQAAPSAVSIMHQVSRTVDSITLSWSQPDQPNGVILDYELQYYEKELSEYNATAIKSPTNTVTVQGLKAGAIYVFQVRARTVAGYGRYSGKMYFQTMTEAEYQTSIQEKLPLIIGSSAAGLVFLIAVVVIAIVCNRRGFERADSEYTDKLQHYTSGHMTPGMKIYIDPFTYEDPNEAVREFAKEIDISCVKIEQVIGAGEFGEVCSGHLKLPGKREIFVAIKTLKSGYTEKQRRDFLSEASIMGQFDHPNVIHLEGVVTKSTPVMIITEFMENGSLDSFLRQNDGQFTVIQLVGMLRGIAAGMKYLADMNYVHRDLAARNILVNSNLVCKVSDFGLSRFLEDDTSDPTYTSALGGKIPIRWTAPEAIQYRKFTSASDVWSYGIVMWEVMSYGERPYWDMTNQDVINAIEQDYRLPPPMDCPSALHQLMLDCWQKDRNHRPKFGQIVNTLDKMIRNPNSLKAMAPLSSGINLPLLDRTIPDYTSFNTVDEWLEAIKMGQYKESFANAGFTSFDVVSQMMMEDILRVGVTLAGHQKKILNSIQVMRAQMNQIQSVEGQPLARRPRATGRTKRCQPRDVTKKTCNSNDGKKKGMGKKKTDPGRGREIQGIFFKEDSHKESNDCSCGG

SMILES: CC(=O)N1CCN(c2cnc3cc(C(F)(F)F)cc(NCc4cccc([N+](=O)[O-])c4)c3c2)CC1
- IC50 (BaF3 [1]): 12.2 µM
- inhibition [2]: Dose-dependent effect
- inhibition [3]: Dose-dependent effect
- IC50 (BaF3 [4]): 0.39 µM
- IC50 (NIH3T3 [5]): 2 µM
- IC50 (NIH3T3 [6]): ≥ 50 µM
- AUC(0-inf) [7]: 2100 ng·h/mL
- bioavailability [8]: 37.5%
- IC50 [9]: > 10 µM
- IC50 [10]: > 10 µM
- IC50 [11]: > 10 µM
- IC50 [12]: > 10 µM
- IC50 (Ephrin type-A receptor 2): > 10 µM
- inhibition [13]: Active
- inhibition [14]: Active
- inhibition [15]: Active
- inhibition [16]: Active
- inhibition [17]: Active
- inhibition [18]: Active
- inhibition [19]: Active
- inhibition [20]: Active
- inhibition [21]: Active
- IC50 (MKN-45): 1 µM
- IC50 (SNU-5): 1 µM
- IC50 (SNU1): ≥ 50 µM
- IC50 (NCI-H441): ≥ 50 µM
- IC50 (MDA-MB-231): ≥ 50 µM
- IC50 (BXPC-3): 46 µM
- inhibition (U-87MG ATCC): Active
- Activity (Mus musculus [22]): Non-toxic
- Activity (Mus musculus [23]): Non-toxic
- IC50 (Ephrin type-B receptor 2): > 10 µM
- IC50 [24]: > 10 µM
- IC50 [25]: > 10 µM
- inhibition [26]: Active
- inhibition [27]: inactive
